Laboratory results published in ChEMBL document CHEMBL1146517, “Scleritodermin A, a cytotoxic cyclic peptide from the lithistid sponge Scleritoderma nodosum” (J Nat Prod, 2004).
The source made the active and inactive calls. No cut-off for these calls is given here.

How the values were obtained:
HCT-116 [1] = test: Cytotoxicity against human HCT116 cells after 72 hrs by MTS assay; format: functional, cell-based; conditions: HCT-116, 72 h
How it was run: (§1)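 Cells grown in RPMI 1640 with 5 mM HEPES and 10% FBS; HCT116/VM46 is a multidrug-resistant subline of HCT116. Seeded in microtiter plates, compound added 24 h later as serial dilutions, then 72 h at 37 °C. MTS plus phenazine methosulfate added, absorbance read at 492 nm as viable-cell measure; IC50 reported.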

HCT-116 [2] = test: Cytotoxicity against VM46-resistant human HCT116 cells overexpressing P-gp after 72 hrs by MTS assay; format: functional, cell-based; conditions: HCT-116, 72 h; how it was run: as §1
A2780 [3] = test: Cytotoxicity against human A2780 cells after 72 hrs by MTS assay; format: functional, cell-based; conditions: A2780, 72 h; how it was run: as §1
SK-BR-3 = test: Cytotoxicity against human SKBR3 cells after 72 hrs by MTS assay; format: functional, cell-based; conditions: SK-BR-3, 72 h; how it was run: as §1
HCT-116 [4] = test: Ratio of IC50 for VM46-resistant human HCT116 cells overexpressing P-gp to IC50 for human HCT116 cells; format: functional
A2780 [5] = test: Induction of apoptosis in human A2780 cells at 1.3 uM after 24 hrs by TUNEL assay; format: functional
How it was run: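 A2780 cells seeded in six-well plates, treated the next day for 24 h, then collected. Apoptosis scored by TUNEL assay read by flow cytometry, with doublet discrimination gates during acquisition and analysis; apoptosis expressed as fold induction.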

A2780 [6] = test: Cell cycle arrest in human A2780 cells assessed as accumulation at G2/M phase at 1.3 uM after 24 hrs by flow cytometry analysis; format: functional, cell-based
How it was run: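 A2780 cells seeded in six-well plates, compound added next day for 24 h. Cells trypsinized, fixed overnight in 80% ethanol at -20 °C, PBS-washed, stained 1 h at RT with propidium iodide (50 µg/mL) and RNase (10 µg/mL). Flow cytometry; G0/G1, S and G2-M fractions calculated from DNA histograms.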

Bos taurus = species: Bos taurus; test: Inhibition of GTP-induced calf brain tubulin polymerization at 10 uM
How it was run: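 Twice-cycled calf brain tubulin in 100 mM MES pH 6.6, 1 mM EGTA, 0.5 mM MgCl2, preincubated with compound. Polymerization started with 500 µM GTP; absorbance at 350 nm read every 36 s in cuvettes held at 37 °C.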

CC[C@@H](C)[C@@H]1NC(=O)[C@@H]2CCCN2C(=O)[C@@H](NC(=O)[C@@H]2CCCN2C(=O)[C@@H](COC)NS(=O)(=O)[O-])COC(=O)/C(C)=C\C(C)=C\c2csc(n2)[C@H](Cc2ccc(O)cc2)NC(=O)C1=O.[Na+] [SCLERITODERMIN A]
IC50 (HCT-116 [1]): 1900 nM | IC50 (HCT-116 [2]): 5600 nM | IC50 (A2780 [3]): 940 nM | IC50 (SK-BR-3): 670 nM | Ratio IC50 (HCT-116 [4]): 2.9 | fold change (FC) (A2780 [5]): 5.5 | Activity (A2780 [6]): Active | inhibition (Bos taurus): 50%

CC[C@]1(O)C[C@@H]2CN(CCc3c([nH]c4ccccc34)[C@@](C(=O)OC)(c3cc4c(cc3OC)N(C)[C@H]3[C@@](O)(C(=O)OC)[C@H](OC(C)=O)[C@]5(CC)C=CCN6CC[C@]43[C@@H]65)C2)C1 [VINBLASTINE]
IC50 (HCT-116 [1]): 3 nM | IC50 (HCT-116 [2]): 135 nM | IC50 (A2780 [3]): 5 nM | IC50 (SK-BR-3): 72 nM | Ratio IC50 (HCT-116 [4]): 45
